{"data": "Published values gathered from unrelated publications", "target": "RAC-alpha serine/threonine-protein kinase (AKT1, Homo sapiens, UniProt P31749)", "note": "Lines come from different studies, so protocols differ."}
{"SMILES": "C[C@@H](c1ccc(-n2cnc3c(N)ncnc32)cc1)N1CCc2nn(C)c(Cc3ccccc3)c2C1=O", "read-out": "binding", "technique": "competition with immobilised ligand", "concentration": "0.1 µM", "remaining binding": "100%"}
{"SMILES": "C[C@@H]1CN(c2ccc3ncc(-c4ccc5[nH]nc(C6CC6)c5c4)n3n2)C[C@H](C)O1", "read-out": "binding", "technique": "competition with immobilised ligand", "concentration": "0.5 µM", "remaining binding": "100%"}
{"SMILES": "O=C(c1ccc(Nc2nccc(-c3cc4ccccc4s3)n2)cc1)N1CCC(N2CCCC2)CC1", "read-out": "binding", "technique": "competition with immobilised ligand", "concentration": "1 µM", "remaining binding": "100%"}
{"SMILES": "CN1CCN(c2cnc3c(C4CCN(C(=O)c5ccc(OC(F)(F)F)cc5N)CC4)ncnc3c2)CC1", "read-out": "cell-free assay", "technique": "competition with immobilised ligand", "concentration": "1 µM", "remaining binding": "100%"}
{"SMILES": "CNC(=O)[C@@H]1CC[C@@H](n2c(-c3ccc4cnccc4c3)nc3ccc(C(=O)NCc4cccc(C(N)=O)c4)cc32)C1", "read-out": "binding", "technique": "competition with immobilised ligand", "concentration": "1 µM", "remaining binding": "100%"}
{"SMILES": "O=C(c1ccc(Nc2ncc(Cl)c(-c3cc4ccccc4s3)n2)cc1)N1CCC(N2CCCC2)CC1", "read-out": "binding", "technique": "competition with immobilised ligand", "concentration": "1 µM", "remaining binding": "100%"}
{"SMILES": "COc1ccnn2ncc(-c3ccnc(N(C)C)n3)c12", "read-out": "binding", "concentration": "1 µM", "remaining binding": "100%"}
{"SMILES": "CC(C)(C)c1ccc(-c2nc(CBr)nn2-c2cccc(O)c2)cc1", "read-out": "cell-free assay", "technique": "competition with immobilised ligand", "concentration": "10 µM", "remaining binding": "94%"}
{"SMILES": "N#Cc1ccccc1CSc1nnc2c(n1)[nH]c1ccccc12", "read-out": "binding", "technique": "competition with immobilised ligand", "concentration": "10 µM", "remaining binding": "85%"}
{"SMILES": "CCN1CCN(Cc2ccc(C(=O)Nc3ccc(C)c(Oc4ccc5c(c4)CC(=O)N5)c3)cc2C(F)(F)F)CC1", "read-out": "binding", "technique": "competition with immobilised ligand", "concentration": "1 µM", "remaining binding": "94%"}
{"SMILES": "Cc1cnc(Nc2ccc(C(=O)N3CCC(N4CCCC4)CC3)cc2)nc1-c1cc2ccccc2s1", "read-out": "binding", "technique": "competition with immobilised ligand", "concentration": "1 µM", "remaining binding": "100%"}
{"SMILES": "Cc1nc(Cc2cccc(C(F)(F)F)c2)sc1-c1ccc(C(N)=O)nc1", "read-out": "cell-free assay", "technique": "competition with immobilised ligand", "concentration": "1 µM", "remaining binding": "82%"}
{"SMILES": "CN(C)c1ncc(F)c(-c2cnn3ncccc23)n1", "read-out": "binding", "concentration": "1 µM", "remaining binding": "100%"}
{"SMILES": "CC1=C(C#N)C(c2ccc3c(c2)c(NC(=O)c2ccccc2C)nn3C)C(C#N)=C(C)N1", "read-out": "cell-free assay", "technique": "competition with immobilised ligand", "concentration": "1 µM", "remaining binding": "94%"}
{"SMILES": "N[C@H]1CCN(c2nccc(-c3cnn4ncccc34)n2)C1", "read-out": "binding", "concentration": "1 µM", "remaining binding": "97%"}
{"SMILES": "FC(F)(F)c1ccc2c(c1)nc(-c1cccnc1)n2C1CC1", "read-out": "cell-free assay", "technique": "competition with immobilised ligand", "concentration": "1 µM", "remaining binding": "100%"}
{"SMILES": "CC1CCCN1c1nccc(-c2cnn3ncccc23)n1 (stereo not shown)", "read-out": "binding", "concentration": "1 µM", "remaining binding": "100%"}
{"SMILES": "O=C(NCCCC1CCCCC1)c1ccc(CNC(=O)c2cnn(-c3ccccc3)c2C(F)(F)F)cc1", "read-out": "cell-free assay", "technique": "competition with immobilised ligand", "concentration": "0.1 µM", "remaining binding": "100%"}
{"SMILES": "O=C(Nc1c[nH]nc1C(=O)NC1CCNCC1)c1cc(F)cc(F)c1", "read-out": "binding", "technique": "competition with immobilised ligand", "concentration": "1 µM", "remaining binding": "92%"}
{"SMILES": "O=C(NCc1ncc(C(F)(F)F)cc1Cl)c1ccc2c(c1)C1(CCS(=O)(=O)CC1)[C@@H](C1CC1)N2S(=O)(=O)c1ccc(F)cc1", "read-out": "cell-free assay", "technique": "competition with immobilised ligand", "concentration": "1 µM", "remaining binding": "94%"}
{"SMILES": "CN(CCCC(F)(F)F)c1nccc(-c2cnn3ncccc23)n1", "read-out": "binding", "concentration": "1 µM", "remaining binding": "100%"}
{"SMILES": "N#Cc1ccc(Nc2ccc3[nH]c(=O)[nH]c3c2)c(Cl)c1", "read-out": "cell-free assay", "technique": "competition with immobilised ligand", "concentration": "1 µM", "remaining binding": "67%"}
{"SMILES": "CN(c1nccc(-c2cnn3ncccc23)n1)C1CC1", "read-out": "binding", "concentration": "1 µM", "remaining binding": "100%"}
{"SMILES": "CS(=O)(=O)N1CCCC(NC(=O)[C@H](CCC2CCCCC2)NC(=O)c2ccc(CNC(=O)c3cnc4ccccn34)cc2)C1 (stereo partly shown)", "read-out": "cell-free assay", "technique": "competition with immobilised ligand", "concentration": "0.1 µM", "remaining binding": "100%"}
{"SMILES": "C[C@H]1CCN(c2nccc(-c3cnn4ncccc34)n2)C1", "read-out": "binding", "concentration": "1 µM", "remaining binding": "92%"}
